One series relates to MCF7. The series is described as follows: Antiproliferative activity against MCF7 cells. The note with it: Homo sapiens. The format is functional, cell-based.
Another series concerns HT-29. The series is described as follows: Antiproliferative activity against HT29 cells. The format is functional, cell-based. The settings on record: Homo sapiens.
Series [1] concerns Arachidonate 12-lipoxygenase, platelet type (Homo sapiens). As to the kind of experiment: Inhibition of LOX12 by human platelet assay. On the set-up: concentration or dose not given beside the values. The note with it: concentration not given here.
A short description of series [2]: Stability in phosphate buffer. The class given is physicochemical.
The target in series [3] is Prostaglandin G/H synthase 1 (Homo sapiens) (UniProt P23219). As to the kind of experiment: Inhibition of COX1 by human platelet assay. The note with it: concentration not given here. On the set-up: concentration or dose not given beside the values. An outline of the steps: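 Enzyme activities measured in human platelets incubated for 60 min in buffer solution at 37 °C. 12-LOX activity was read out as formation of 12(S)-HETE. COX-1 activity was read out as formation of its eicosanoid product.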
Chain of Prostaglandin G/H synthase 1 (Homo sapiens) (P23219 whole entry): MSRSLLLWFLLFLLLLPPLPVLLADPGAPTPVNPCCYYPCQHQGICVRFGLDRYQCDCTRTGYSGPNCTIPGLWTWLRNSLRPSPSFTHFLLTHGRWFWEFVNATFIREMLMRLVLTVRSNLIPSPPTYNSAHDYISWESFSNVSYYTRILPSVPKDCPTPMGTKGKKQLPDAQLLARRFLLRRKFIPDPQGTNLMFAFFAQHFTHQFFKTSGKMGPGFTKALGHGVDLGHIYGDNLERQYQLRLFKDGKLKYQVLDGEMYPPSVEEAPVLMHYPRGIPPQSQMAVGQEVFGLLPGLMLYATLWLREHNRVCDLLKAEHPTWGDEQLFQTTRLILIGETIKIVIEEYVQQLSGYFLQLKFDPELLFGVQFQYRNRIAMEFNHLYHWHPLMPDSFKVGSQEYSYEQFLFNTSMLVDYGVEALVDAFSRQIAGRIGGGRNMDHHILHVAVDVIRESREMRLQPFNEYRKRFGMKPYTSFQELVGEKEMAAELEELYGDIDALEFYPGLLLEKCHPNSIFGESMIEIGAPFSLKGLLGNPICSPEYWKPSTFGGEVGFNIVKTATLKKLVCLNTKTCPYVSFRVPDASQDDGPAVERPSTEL

These results are taken from ChEMBL document CHEMBL1146294 (Bioorg Med Chem Lett, 2007).

pIC50: −log10 of the molar value. A value given as a limit tells only on which side of the number the result lay.

In general, pIC50 refers to the negative decadic logarithm of the IC50, by convention in mol/L. As to `CC(=O)OCC(OC(C)=O)C(OC(C)=O)C(Cn1c2nc(=O)n(CCO)c(=O)c-2nc2cc(C)c(C)cc21)OC(C)=O` (stereo not drawn), the pIC50 in the series with MCF7 and in the series with HT-29 was less than 4.00 in each case.
Broadly, the inhibition is the change of the read-out against control, counted positive when it falls. Turning to `CC(=O)OCC(OC(C)=O)C(OC(C)=O)C(Cn1c2nc(=O)n(CCCCOC(=O)C(C)c3ccc(CC(C)C)cc3)c(=O)c-2nc2cc(C)c(C)cc21)OC(C)=O` (stereo not drawn), the inhibition in series [1] was less than 11%; in series [3] it was 37%. The pIC50 in the series with MCF7 is 5.02; with HT-29, 4.98. In addition, in series [2], the Stability entry is “Stable”.
The corresponding values for `CC(=O)OCC(OC(C)=O)C(OC(C)=O)C(Cn1c2nc(=O)n(CCCOC(=O)C(C)c3ccc(CC(C)C)cc3)c(=O)c-2nc2cc(C)c(C)cc21)OC(C)=O` (stereo not drawn) are less than 11%, 15%, 5.11, 5.03 and “Stable”.
With `CC(=O)OCC(OC(C)=O)C(OC(C)=O)C(Cn1c2nc(=O)[nH]c(=O)c-2nc2cc(C)c(C)cc21)OC(C)=O` (stereo not drawn), the figures for the pIC50 with MCF7 and with HT-29 were 4.27 and 4.04, respectively.
Consider `CC(=O)OCC(OC(C)=O)C(OC(C)=O)C(Cn1c2nc(=O)n(CCCCCOC(=O)C(C)c3ccc(CC(C)C)cc3)c(=O)c-2nc2cc(C)c(C)cc21)OC(C)=O` (stereo not drawn), for which the inhibition in series [1] is less than 11%; in series [3], 43%. The pIC50 in the series on MCF7 is 5.02; in the series on HT-29, 4.88. Further, the Stability result in series [2] is listed as “Stable”.
Turning to `O=c1[nH]cc(F)c(=O)[nH]1` [FLUOROURACIL], the pIC50 with HT-29 is 5.14.
On to `CC(=O)OCC(OC(C)=O)C(OC(C)=O)C(Cn1c2nc(=O)n(COC(=O)C(C)c3ccc(CC(C)C)cc3)c(=O)c-2nc2cc(C)c(C)cc21)OC(C)=O` (stereo not drawn), for which the inhibition was less than 11% in series [1] and 15% in series [3]. For the same compound, the negative-log IC50 (pIC50) was 4.91 in the series with MCF7 and 4.92 in the series with HT-29. In addition, the Stability result in series [2] was “Stable”.
In the case of `CC(=O)OCC(OC(C)=O)C(OC(C)=O)C(Cn1c2nc(=O)n(CCOC(=O)C(C)c3ccc(CC(C)C)cc3)c(=O)c-2nc2cc(C)c(C)cc21)OC(C)=O` (stereo not drawn), the inhibition was less than 11% in series [1] and 15% in series [3]. In addition, the negative logarithm of the IC50 (pIC50) with MCF7 is 4.83; with HT-29, 4.90. Also, the Stability entry in series [2] was “Stable”.
Consider `CC(C)Cc1ccc([C@H](C)C(=O)O)cc1` [DEXIBUPROFEN], for which the figures for the negative logarithm of the IC50 (pIC50) in the series with MCF7 and with HT-29 were 3.10 and less than 3.00, respectively. This compound also had an inhibition in series [3] of 90%.
